In ChEMBL document CHEMBL1123396, “Glycine antagonists. Synthesis, structure, and biological effects of some bicyclic 5-isoxazolol zwitterions” (J Med Chem, 1986):

Tests used:
[1] = molecular target: GABA-A receptor; anion channel; assay: In vitro inhibition of [3H]GABA binding to Gamma-aminobutyric acid receptor from rat brain synaptic membranes.; format: cell membranes, Membrane
Summary of the method: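 Rat brain synaptic membranes (0.8–1.2 mg protein) incubated in triplicate in 50 mM Tris-citrate pH 7.1 with 5 nM [3H]GABA and various test concentrations, 15 min at 2 °C. Centrifugation at 48000g for 10 min, pellets rinsed twice with cold water, scintillation counting. Nonspecific binding (1 mM GABA) subtracted. IC50 by log-probit analysis of inhibition at at least four concentrations.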

[2] = pKa value of the compound; format: physicochemical
Summary of the method: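 Potentiometric titration with 0.1 N NaOH to pH ca. 10, ionic strength held constant with 0.15 M KCl.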

GABA transporter = GABA transporter (Rattus norvegicus, UniProt P31647+P23978+P31646+P48056); assay: In vitro inhibition of rat neuronal (synaptosomal) GABA uptake.; format: protein assay
Summary of the method: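 Crude rat whole-brain synaptosomes (homogenized in 0.32 M sucrose, 600g and 25000g spins at 4 °C) suspended in oxygenated phosphate medium. Preincubated 10 min at 25 °C with inhibitor, then [3H]GABA added to 50 nM final and incubated 10 min more. Rapid glass-fiber filtration, ice-cold buffer wash, scintillation counting.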

Compound | IC50 [1] | pKa [2] | IC50 (GABA transporter)
Oc1noc2c1CNCC2 | 72 µM | – | –
Oc1onc2c1CCNCC2 | 15 µM | 3.3 | > 300 µM
Oc1onc2c1CNCCC2 | > 100 µM | 2.6 | > 300 µM
NCCC(N)C(=O)O (stereo unspecified) | 0.033 µM | 4 | –
Oc1onc2c1CNCC2 | 100 µM | 3 | 130 µM
Oc1noc2c1CCNCC2 | – | – | > 300 µM
Oc1onc2c1CCCNC2 | > 100 µM | 2.5 | > 300 µM
